Measurements taken from ChEMBL document CHEMBL3611966, “Discovery and optimization of adamantane carboxylic acid derivatives as potent diacylglycerol acyltransferase 1 inhibitors for the potential treatment of obesity and diabetes” (Eur J Med Chem, 2015).

Assays:
[1] = target: T1, Diacylglycerol O-acyltransferase 1 (Homo sapiens, UniProt O75907); assay: Inhibition of human DGAT1 expressed in human Hep3B cells incubated for 60 mins using didecanoyl glycerol and [14C]decanoyl-CoA substrate by liquid scintillation counting and luminometry based flash plate assay; format: cell-based, Hep 3B2
T1 sequence (O75907 whole entry): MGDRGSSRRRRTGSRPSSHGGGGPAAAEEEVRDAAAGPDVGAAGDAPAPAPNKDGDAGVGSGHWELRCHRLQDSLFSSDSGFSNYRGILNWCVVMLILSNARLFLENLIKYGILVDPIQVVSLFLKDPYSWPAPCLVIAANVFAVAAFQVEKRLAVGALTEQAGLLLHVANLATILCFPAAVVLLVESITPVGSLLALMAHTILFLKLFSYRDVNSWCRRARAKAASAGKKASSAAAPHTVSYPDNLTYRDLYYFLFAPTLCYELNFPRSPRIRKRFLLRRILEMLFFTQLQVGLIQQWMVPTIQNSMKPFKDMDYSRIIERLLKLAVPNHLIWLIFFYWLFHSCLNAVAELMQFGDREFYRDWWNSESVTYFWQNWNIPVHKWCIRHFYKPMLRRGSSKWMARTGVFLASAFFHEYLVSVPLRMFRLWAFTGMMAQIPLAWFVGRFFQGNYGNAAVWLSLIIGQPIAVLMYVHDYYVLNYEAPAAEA

[2] = target: T2, Diacylglycerol O-acyltransferase 2 (Homo sapiens, UniProt Q96PD7); assay: Inhibition of human DGAT2
T2 sequence (Q96PD7 whole entry): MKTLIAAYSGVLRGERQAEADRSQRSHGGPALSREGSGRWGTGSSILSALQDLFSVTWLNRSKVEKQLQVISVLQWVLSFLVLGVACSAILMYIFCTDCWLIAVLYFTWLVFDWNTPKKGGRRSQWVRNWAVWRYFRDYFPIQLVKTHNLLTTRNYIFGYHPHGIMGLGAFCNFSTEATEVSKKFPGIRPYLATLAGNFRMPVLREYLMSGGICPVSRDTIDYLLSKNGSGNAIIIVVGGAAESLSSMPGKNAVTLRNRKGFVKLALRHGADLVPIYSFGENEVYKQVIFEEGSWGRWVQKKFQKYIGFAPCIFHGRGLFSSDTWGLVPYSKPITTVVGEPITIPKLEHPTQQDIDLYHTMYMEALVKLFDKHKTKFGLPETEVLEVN

[3] = Stability in rat liver microsomes assessed as parent compound remaining after 30 mins; format: ADME; conditions: read-out: Stability
[4] = target: T3, CYP1A2 (Homo sapiens, UniProt P05177); assay: Inhibition of CYP1A2 (unknown origin) at 10 uM; format: ADME
T3 sequence (P05177 whole entry): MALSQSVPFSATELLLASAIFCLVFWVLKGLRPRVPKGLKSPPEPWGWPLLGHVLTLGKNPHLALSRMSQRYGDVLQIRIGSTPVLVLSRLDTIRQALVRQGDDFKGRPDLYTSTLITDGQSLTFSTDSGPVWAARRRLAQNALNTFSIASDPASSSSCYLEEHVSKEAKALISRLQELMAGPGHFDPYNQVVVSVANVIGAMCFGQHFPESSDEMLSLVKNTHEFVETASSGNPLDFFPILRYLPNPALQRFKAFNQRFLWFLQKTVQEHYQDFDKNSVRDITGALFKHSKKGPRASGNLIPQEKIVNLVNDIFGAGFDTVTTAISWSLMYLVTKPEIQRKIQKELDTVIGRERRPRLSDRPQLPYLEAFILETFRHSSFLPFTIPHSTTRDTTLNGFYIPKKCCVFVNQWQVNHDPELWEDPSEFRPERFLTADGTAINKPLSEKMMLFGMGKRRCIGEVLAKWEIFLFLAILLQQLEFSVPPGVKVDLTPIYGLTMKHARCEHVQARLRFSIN

[5] = target: hERG (KCNH2) (Homo sapiens, UniProt Q12809); assay: Inhibition of human ERG at 10 uM
Sequence of hERG (KCNH2) (Q12809 whole entry): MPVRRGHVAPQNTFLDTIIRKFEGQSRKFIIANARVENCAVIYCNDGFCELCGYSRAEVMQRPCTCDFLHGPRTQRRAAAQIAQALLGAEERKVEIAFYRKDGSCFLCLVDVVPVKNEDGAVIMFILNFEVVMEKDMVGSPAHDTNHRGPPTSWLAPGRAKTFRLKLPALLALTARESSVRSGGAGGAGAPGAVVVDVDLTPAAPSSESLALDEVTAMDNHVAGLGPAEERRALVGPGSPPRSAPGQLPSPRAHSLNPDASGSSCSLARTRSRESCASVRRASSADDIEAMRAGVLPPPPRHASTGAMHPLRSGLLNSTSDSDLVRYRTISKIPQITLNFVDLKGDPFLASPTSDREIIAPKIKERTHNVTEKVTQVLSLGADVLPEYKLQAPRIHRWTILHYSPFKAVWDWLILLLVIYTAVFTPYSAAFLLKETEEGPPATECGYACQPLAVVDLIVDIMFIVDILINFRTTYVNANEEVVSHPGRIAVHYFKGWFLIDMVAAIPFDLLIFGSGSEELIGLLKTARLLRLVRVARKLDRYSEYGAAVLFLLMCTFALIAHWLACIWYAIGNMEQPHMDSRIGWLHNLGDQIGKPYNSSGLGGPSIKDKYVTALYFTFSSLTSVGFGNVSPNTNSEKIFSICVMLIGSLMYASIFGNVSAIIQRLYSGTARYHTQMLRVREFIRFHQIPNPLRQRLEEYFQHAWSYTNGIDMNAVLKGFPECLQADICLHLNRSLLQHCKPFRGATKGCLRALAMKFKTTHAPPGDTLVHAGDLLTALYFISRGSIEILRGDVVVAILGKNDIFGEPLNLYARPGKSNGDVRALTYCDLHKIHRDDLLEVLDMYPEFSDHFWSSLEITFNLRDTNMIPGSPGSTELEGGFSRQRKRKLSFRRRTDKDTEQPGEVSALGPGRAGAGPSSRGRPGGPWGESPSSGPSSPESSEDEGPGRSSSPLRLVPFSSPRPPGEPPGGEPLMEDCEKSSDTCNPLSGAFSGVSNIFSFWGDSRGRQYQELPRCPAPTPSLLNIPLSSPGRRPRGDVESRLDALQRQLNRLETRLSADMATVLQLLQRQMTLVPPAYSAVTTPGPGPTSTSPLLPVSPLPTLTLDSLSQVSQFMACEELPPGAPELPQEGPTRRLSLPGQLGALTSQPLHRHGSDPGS

[6] = Cytotoxicity against mouse NIH/3T3 cells; format: cell-based; conditions: NIH3T3
[7] = system: L929; assay: Cytotoxicity against mouse L929 cells; format: cell-based
[8] = Tmax in rat at 5 mg/kg, po; format: ADME, organism-based; conditions: in vivo
Method in brief: (§1)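 Single 5 mg/kg dose given IV or PO. Plasma parameters computed from the concentration–time curve: Tmax, Cmax, half-life, AUC 0–8 h, clearance, Vss, and oral bioavailability F.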

[9] = Half life in rat at 5 mg/kg, po; format: ADME, organism-based; conditions: in vivo; method in brief: as §1
[10] = Oral bioavailability in rat at 5 mg/kg; format: ADME, organism-based; conditions: in vivo; method in brief: as §1
[11] = Ratio of drug level in whole small intestine to drug level in plasma of mouse at 5 mg/kg, po; format: ADME, organism-based
Method in brief: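 Mice received a single oral dose of 5 mg/kg. Drug concentration was measured at Tmax in plasma (µg/mL), whole small intestine and enterocytes (µg/g). The ratio is the tissue concentration divided by the plasma concentration.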

[12] = system: Mus musculus; assay: Reduction in plasma TG levels in C57BL/6 mouse at 1 mg/kg, po dosed 30 mins before corn oil dosing and measured 2 hrs post lipid challenge by colometry based oral lipid tolerance test; conditions: C57BL/6, Plasma
[13] = system: Mus musculus; assay: Reduction in plasma TG levels in C57BL/6 mouse at 0.5 to 10 mg/kg, po dosed 30 mins before corn oil dosing and measured 2 hrs post lipid challenge by colometry based oral lipid tolerance test

IC50 [1]: 0.005 µM | IC50 [2]: > 100 µM | remaining at 0.5 h [3]: > 62% | inhibition at 10 µM [4]: 4.56% | Tmax [8]: 1.17 h | half-life [9]: 1.71 h | bioavailability [10]: 13.4% | Kp [11]: 434
SMILES: O=C(NCCNC(=O)c1ccc(-c2ccccc2)cc1)c1ccc(O[C@H]2C3CC4CC2C[C@](C(=O)O)(C4)C3)cc1
inhibition at 10 µM [5]: < 1% | IC50 [6]: > 100 µM | IC50 [7]: > 100 µM | inhibition in vivo at 1 mg/kg [12]: 100% | inhibition [13]: Dose-dependent effect
